Laboratory results: ChEMBL document CHEMBL4725371, “A Novel Redox Modulator Induces a GPX4-Mediated Cell Death That Is Dependent on Iron and Reactive Oxygen Species” (J Med Chem, 2020)
Calls of active or inactive are those of the source. The calls are words filed in the database; no cut-off is given here.

Legend:
[1] = target: T1, Phospholipid hydroperoxide glutathione peroxidase GPX4 (Homo sapiens) (UniProt P36969); assay: Binding affinity to GPX4 in human PANC-1 cells assessed as protein destabilization by measuring reduction in melting temperature at 100 uM measured after 1 hr by thermal shift assay; type: cell-based
T1 sequence (whole entry): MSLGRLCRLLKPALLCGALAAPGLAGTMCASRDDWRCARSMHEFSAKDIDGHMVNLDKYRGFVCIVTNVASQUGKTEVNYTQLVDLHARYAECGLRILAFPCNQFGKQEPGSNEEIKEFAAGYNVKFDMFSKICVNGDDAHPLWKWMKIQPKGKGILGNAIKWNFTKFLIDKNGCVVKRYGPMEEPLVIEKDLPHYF

[2] = target: Signal transducer and activator of transcription 3 (Homo sapiens) (UniProt P40763); assay: Inhibition of STAT3 phosphorylation in human MIA PaCa-2 cells at 1 to 1.5 uM measured after 4 hrs by Western blot analysis; type: cell-based; conditions: dose microM 1-1.5, time 4.0 hrs
Procedure, shortened: (§1)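 Cells were treated 4 h at the stated concentrations and lysed in RIPA with protease and phosphatase inhibitors. 25 μg protein was resolved on 10% SDS gels, transferred to PVDF and probed for STAT3, pSTAT3, pH2AX and GAPDH. Detection used fluorescent secondary antibodies, with normalisation to loading control.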

MIA PaCa-2 [3] = assay: Inhibition of colony formation in human MIA PaCa-2 cells at 0.4 to 0.8 uM measured after 7 to 9 days in presence of autophagy inhibitor chloroquine by crystal violet staining based assay; type: functional, cell-based; conditions: dose microM 0.4-0.8, time day 7-9
Procedure, shortened: (§2)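 Cells seeded overnight in 96-well plates at 300 cells/well (MIA PaCa-2) or 600 cells/well (BxPC-3), in RPMI 1640 with 10% FBS. Inhibitor added 1 h before compound, then continuous exposure for 7–9 days until control wells were 80–90% confluent. Stained with 0.05% crystal violet for 30 min, imaged after overnight drying and quantified.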

BXPC-3 = assay: Inhibition of colony formation in human BXPC-3 cells at 0.375 uM measured after 7 to 9 days in presence of GPX4 inhibitor RSL3 by crystal violet staining based assay; type: functional, cell-based; conditions: time day 7-9; procedure, shortened: as §2
CT26 = assay: Antitumor activity against mouse CT26 cells implanted in Balb/c mouse assessed as tumor shrinkage at 20 mg/kg, ip; type: functional, organism-based
Procedure, shortened: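 Female Balb/c mice aged 5–6 weeks, implanted subcutaneously in right flank with 1 × 10⁶ CT-26 cells in DPBS. Dosing began 7 days later with randomisation (n = 5/group, mean tumour 97–117 mm³). IV dosing was 3 times weekly and IP dosing was given. Vehicle control given daily IP. Mice were euthanised four hours post-dose after 17 days of dosing.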

PANC-1 [4] = assay: Synergistic inhibition of colony formation in human PANC-1 cells at 0.25 to 0.5 uM measured after 24 hrs in presence of olaparib by crystal violet staining based assay; type: functional, cell-based; conditions: dose microM 0.25-0.5, time 24.0 hrs
Procedure, shortened: (§3)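 Colony formation in 96-well plates seeded at 300 (MIA PaCa-2) or 600 (PANC-1) cells/well. Napabucasin, As2O3 or olaparib added 1 h before test compound; drugs on cells 24 h. Plates kept until controls were 80–90% confluent (7–9 days), then stained with 0.05% crystal violet and quantified. Synergy scored by HSA and Bliss models.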

MIA PaCa-2 [5] = assay: Inhibition of colony formation in human MIA PaCa-2 cells at 0.5 to 2 uM measured after 7 to 9 days in presence of N-acetylcysteine by crystal violet staining based assay; type: functional, cell-based; conditions: dose microM 0.5-2, time day 7-9; procedure, shortened: as §2
PANC-1 [6] = assay: Induction of DNA damage in human PANC-1 cells assessed as increase in H2AX phosphorylation at 1.2 to 1.8 uM measured after 4 hrs by Western blot analysis; type: functional, cell-based; conditions: dose microM 1.2-1.8, time 4.0 hrs; procedure, shortened: as §1
[7] = target: T1, Phospholipid hydroperoxide glutathione peroxidase GPX4 (Homo sapiens); assay: Binding affinity to GPX4 in human MIA PaCa-2 cells assessed as protein destabilization by measuring melting temperature at 100 uM measured after 1 hr by thermal shift assay (reference value: 60.34 degreeC); type: cell-based
MIA PaCa-2 [8] = assay: Inhibition of colony formation in human MIA PaCa-2 cells at 0.4 to 0.8 uM measured after 7 to 9 days in presence of necroptosis inhibitor necrostatin-1 by crystal violet staining based assay; type: functional, cell-based; conditions: dose microM 0.4-0.8, time day 7-9; procedure, shortened: as §2
MIA PaCa-2 [9] = assay: Down regulation of LRPPRC expression in human MIA PaCa-2 cells at 3 times IC50 measured after 4 hrs in presence of NAC by proteomics analysis; type: functional, cell-based
MIA PaCa-2 [10] = assay: Synergistic inhibition of colony formation in human MIA PaCa-2 cells at 0.25 to 0.5 uM measured after 24 hrs in presence of napabucasin by crystal violet staining based assay; type: functional, cell-based; conditions: dose microM 0.25-0.5, time 24.0 hrs; procedure, shortened: as §3

Signal transducer and activator of transcription 3 (Homo sapiens), sequence (P40763 whole entry): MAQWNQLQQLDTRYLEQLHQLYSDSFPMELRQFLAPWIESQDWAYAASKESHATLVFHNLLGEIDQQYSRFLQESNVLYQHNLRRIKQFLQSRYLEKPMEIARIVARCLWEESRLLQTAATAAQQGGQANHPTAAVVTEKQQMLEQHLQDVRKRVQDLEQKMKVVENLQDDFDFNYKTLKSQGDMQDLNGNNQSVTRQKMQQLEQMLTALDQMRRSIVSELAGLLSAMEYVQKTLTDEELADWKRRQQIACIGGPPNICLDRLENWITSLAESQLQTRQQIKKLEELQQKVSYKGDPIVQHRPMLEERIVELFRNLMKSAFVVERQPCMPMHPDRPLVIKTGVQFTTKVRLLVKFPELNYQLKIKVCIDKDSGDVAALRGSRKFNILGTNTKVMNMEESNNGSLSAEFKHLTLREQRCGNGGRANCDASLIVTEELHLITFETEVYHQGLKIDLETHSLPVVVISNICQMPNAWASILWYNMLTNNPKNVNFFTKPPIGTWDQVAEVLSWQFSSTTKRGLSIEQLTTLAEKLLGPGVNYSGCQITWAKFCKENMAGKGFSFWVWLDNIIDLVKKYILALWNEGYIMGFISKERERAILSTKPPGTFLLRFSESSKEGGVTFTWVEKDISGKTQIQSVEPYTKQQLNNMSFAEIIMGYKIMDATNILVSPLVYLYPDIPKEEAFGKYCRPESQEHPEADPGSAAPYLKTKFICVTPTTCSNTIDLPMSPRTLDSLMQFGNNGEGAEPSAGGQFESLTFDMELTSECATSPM

CN1CCN(c2ccc(NC3=CC(=O)c4ncncc4C3=O)cc2)CC1
Activity [1]: Active
inhibition [2]: Active
inhibition (MIA PaCa-2 [3]): Active
inhibition (BXPC-3): inactive
Activity (CT26): Active
inhibition (PANC-1 [4]): Active
inhibition (MIA PaCa-2 [5]): inactive
Activity (PANC-1 [6]): Active
Tm [7]: 57.6 °C
inhibition (MIA PaCa-2 [8]): Active
Activity (MIA PaCa-2 [9]): Active
inhibition (MIA PaCa-2 [10]): Active
